Results from article PMC5164959 (Biochemical pharmacology, 2016).
Values joined by “and” are separate entries in the source; they are usually repeats but may differ in a detail not shown here. Equal values may be shown once.

Tests used:
[1] = molecular target: T1, 5-HT1D (Homo sapiens, UniProt P28221); assay: Antagonist functional assay; format: cell-based; conditions: read-out: Percent Inhibition of Agonist Response 5-HT1D
Summary of the method: (§1)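 Run by the NIMH PDSP as cell-based antagonist-mode functional assays. Test compounds were applied at 10 μM. The read-out was percent inhibition of the response to an EC90 concentration of a reference agonist; that concentration was determined empirically for each receptor.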

[2] = molecular target: T2, 5-HT2B (Homo sapiens, UniProt P41595); assay: Radioligand competition binding assay
[3] = molecular target: 5-HT3 (Homo sapiens, UniProt P46098); assay: Radioligand competition binding assay; conditions: read-out: Percent Inhibition of Binding 5-HT3
Summary of the method: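 Run by the NIMH PDSP as a radioligand competition binding primary screen. Test compounds were applied at 10 μM, and the read-out was mean percent inhibition of radioligand binding (n=4).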

[4] = molecular target: T3, 5-HT2C (Homo sapiens, UniProt P28335); assay: Antagonist functional assay; format: cell-based; conditions: read-out: Percent Inhibition of Agonist Response 5-HT2C
T3 sequence (P28335 33-458): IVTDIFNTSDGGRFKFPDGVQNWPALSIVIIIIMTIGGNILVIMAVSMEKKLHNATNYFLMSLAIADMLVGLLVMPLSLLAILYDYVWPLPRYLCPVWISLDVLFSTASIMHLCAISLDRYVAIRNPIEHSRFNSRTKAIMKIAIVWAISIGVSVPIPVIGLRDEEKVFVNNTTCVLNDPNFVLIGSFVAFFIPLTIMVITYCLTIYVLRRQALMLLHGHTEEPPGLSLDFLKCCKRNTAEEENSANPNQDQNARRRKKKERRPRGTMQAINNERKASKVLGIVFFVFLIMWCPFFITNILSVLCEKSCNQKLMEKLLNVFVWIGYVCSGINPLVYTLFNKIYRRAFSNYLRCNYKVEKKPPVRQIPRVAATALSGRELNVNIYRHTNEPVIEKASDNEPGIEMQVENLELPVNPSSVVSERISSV
Summary of the method: as §1

[5] = molecular target: T4, 5-HT1A (Homo sapiens, UniProt P08908); assay: Radioligand competition binding assay
T4 sequence (P08908 1-422): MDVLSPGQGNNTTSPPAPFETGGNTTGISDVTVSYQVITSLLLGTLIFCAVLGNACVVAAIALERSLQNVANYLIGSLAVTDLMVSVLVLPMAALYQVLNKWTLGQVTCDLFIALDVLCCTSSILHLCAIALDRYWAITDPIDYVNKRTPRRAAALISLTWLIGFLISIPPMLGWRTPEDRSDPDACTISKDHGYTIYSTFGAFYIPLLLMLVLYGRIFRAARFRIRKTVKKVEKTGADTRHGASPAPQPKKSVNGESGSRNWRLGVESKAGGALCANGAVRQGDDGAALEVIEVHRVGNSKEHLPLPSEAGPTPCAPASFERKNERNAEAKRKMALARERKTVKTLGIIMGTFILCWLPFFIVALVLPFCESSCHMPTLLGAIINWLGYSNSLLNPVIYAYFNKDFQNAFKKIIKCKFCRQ

[6] = molecular target: T2, 5-HT2B; assay: Antagonist functional assay; format: cell-based; conditions: read-out: Percent Inhibition of Agonist Response 5-HT2B
Summary of the method: as §1

[7] = molecular target: T1, 5-HT1D; assay: Radioligand competition binding assay
Summary of the method: (§2)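 Run by the NIMH PDSP as radioligand competition binding assays. The primary screen used 10 μM test compound and reported mean percent inhibition of radioligand binding (n=4); above 50% counted as significant. At those receptors, IC50 values came from non-linear regression of competition binding isotherms and were converted to Ki with the Cheng-Prusoff equation.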

[8] = molecular target: T5, 5-HT2A (Homo sapiens, UniProt P28223); assay: Radioligand competition binding assay
[9] = molecular target: T3, 5-HT2C; assay: Radioligand competition binding assay
[10] = molecular target: T5, 5-HT2A; assay: Antagonist functional assay; format: cell-based; conditions: read-out: Percent Inhibition of Agonist Response 5-HT2A
Summary of the method: as §1

[11] = molecular target: T6, 5-HT7 (Homo sapiens, UniProt P34969); assay: Radioligand competition binding assay
Summary of the method: as §2

[12] = molecular target: T6, 5-HT7; assay: Antagonist functional assay; format: cell-based; conditions: read-out: Percent Inhibition of Agonist Response 5-HT7
Summary of the method: as §1

[13] = molecular target: 5-HT6 (Homo sapiens, UniProt P50406); assay: Radioligand competition binding assay
Summary of the method: as §2

[14] = molecular target: 5-HT5A (Homo sapiens, UniProt P47898); assay: Radioligand competition binding assay
Summary of the method: as §2

[15] = system: 5-HTRs; assay: Agonist functional assays at 5 serotonin receptors; format: cell-based; conditions: 5 receptors where low Ki values were observed; data not shown
[16] = molecular target: 5-HT1B (Homo sapiens, UniProt P28222); assay: Radioligand competition binding assay; conditions: read-out: Percent Inhibition of Binding 5-HT1B
Summary of the method: as §2

[17] = system: PKC; assay: PKC activation: phosphorylation of PKC substrates by western blot in HeLa cells; format: cell-based, human
Summary of the method: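 HeLa cells were grown in DMEM with 5% FBS and treated 30 min with 4 or 40 μM test compound or 100 nM PMA, with or without 1 h pretreatment with 500 nM bisindolylmaleimide II. In separate runs, a 5-HT2AR agonist (10 μM, 6 h) was given with or without 40 μM antagonist. Lysates (50 μg) were immunoblotted for phospho-(Ser) PKC substrates; four independent experiments were quantified.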

[18] = molecular target: DGKι (Homo sapiens, UniProt O75912); assay: Kinase assay with HEK 293T cell homogenate over-expressing DGKι; format: biochemical
[19] = molecular target: T7, DGKα (Rattus norvegicus, UniProt P51556); assay: Kinase assay with HEK 293T cell homogenate over-expressing DGKα; format: biochemical
Summary of the method: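 Each reaction held 5 μg homogenate protein, 2 mM extruded PC:PS:DAG liposomes (10 mol% dioleoyl, dioctanoyl or stearoyl-arachidonoyl DAG), buffer B, 1 mM DTT, 1 mM CaCl2 and 1 mM [γ32P]-ATP, run 20 min at 30°C. Test compounds came from DMSO stocks. 32P-PA was counted, normalized to GFP lysate and to DMSO control; IC50 from log[inhibitor] versus normalized response.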

[20] = molecular target: DGKβ (Rattus norvegicus, UniProt P49621); assay: Kinase assay with HEK 293T cell homogenate over-expressing DGKβ; format: biochemical; conditions: 20 μM inhibitor, dioleoyl DAG liposomes
Summary of the method: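 Reactions contained 5 μg homogenate, 2 mM liposomes (10 mol% dioleoyl DAG, 40 mol% PS, 50 mol% PC), buffer B, 1 mM DTT, 1 mM CaCl2 and [γ32P]-ATP, 20 min at 30°C. Test compound was added from DMSO. Organic-phase 32P was counted and expressed as percent of DMSO control after subtracting the GFP-lysate background.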

[21] = molecular target: T7, DGKα; assay: Kinase assay with purified DGKα and PC:DAG:PS liposomes; format: biochemical; conditions: for Vmax (ATP): ATP-dependent activity, 5 mol% DAG; for Vmax (DAG): DAG-dependent activity, 1 mM ATP; for Decrease of Vmax of purified DGKα: 0.5 mol% drug
Summary of the method: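 Rat FLAG-DGKα was expressed in HeLa cells by adenovirus (72 h) and purified on FLAG M2 beads. Reactions contained buffer B (MOPS pH 7.5), 1 mM CaCl2, 1 mM DTT and 4.75 mM PC:PS:DAG liposomes (5 mol% DAG), with test compound built into the liposomes at 0.5 or 2.0 mol% or added from DMSO. Reactions with [γ32P]-ATP ran 15 min at 25°C. Km and Vmax came from Michaelis-Menten non-linear regression.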

[22] = molecular target: DGKδ (Homo sapiens, UniProt Q16760); assay: Kinase assay with HEK 293T cell homogenate over-expressing DGKδ; format: biochemical; conditions: 20 μM inhibitor, dioleoyl DAG liposomes
Summary of the method: (§3)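 Reactions without CaCl2 contained 5 μg homogenate, 2 mM liposomes (10 mol% dioleoyl DAG, 40 mol% PS, 50 mol% PC), buffer B, 1 mM DTT and [γ32P]-ATP, 20 min at 30°C. Test compound was added from DMSO. Extracted 32P-lipid was counted, GFP-lysate normalized, and expressed as percent of DMSO control.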

[23] = cited from earlier work
[24] = molecular target: DGKθ (Homo sapiens, UniProt P52824); assay: Kinase assay with HEK 293T cell homogenate over-expressing DGKθ; format: biochemical; conditions: 20 μM inhibitor, dioleoyl DAG liposomes
Summary of the method: as §3

[25] = system: PKC; assay: PKC activation: phosphorylation of PKC substrates by western blot in U251 cells; format: cell-based, human; conditions: treatment for 30 min
Summary of the method: (§4)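 Glioblastoma cells were treated 30 min with 4 or 40 μM test compound or 100 nM PMA, with or without 1 h pretreatment with 500 nM bisindolylmaleimide II. Cleared Triton lysates (50 μg) were run on 8.75% SDS-PAGE and probed with phospho-(Ser) PKC substrate antibody, detected by alkaline phosphatase chemiluminescence. Three independent experiments were quantified.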

[26] = system: PKC; assay: PKC activation: phosphorylation of PKC substrates by western blot in U87 cells; format: cell-based, human; conditions: treatment for 30 min
Summary of the method: as §4

T1 sequence (P28221 whole entry, species assumed): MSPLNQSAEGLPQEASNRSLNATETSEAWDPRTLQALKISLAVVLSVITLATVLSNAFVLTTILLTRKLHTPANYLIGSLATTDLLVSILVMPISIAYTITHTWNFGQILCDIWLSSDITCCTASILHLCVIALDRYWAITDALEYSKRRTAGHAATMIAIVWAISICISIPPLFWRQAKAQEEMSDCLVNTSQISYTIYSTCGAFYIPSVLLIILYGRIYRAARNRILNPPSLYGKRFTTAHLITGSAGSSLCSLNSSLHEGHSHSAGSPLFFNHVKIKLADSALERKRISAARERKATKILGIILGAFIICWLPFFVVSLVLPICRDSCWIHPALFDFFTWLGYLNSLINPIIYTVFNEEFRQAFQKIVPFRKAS
T7 sequence (P51556 whole entry): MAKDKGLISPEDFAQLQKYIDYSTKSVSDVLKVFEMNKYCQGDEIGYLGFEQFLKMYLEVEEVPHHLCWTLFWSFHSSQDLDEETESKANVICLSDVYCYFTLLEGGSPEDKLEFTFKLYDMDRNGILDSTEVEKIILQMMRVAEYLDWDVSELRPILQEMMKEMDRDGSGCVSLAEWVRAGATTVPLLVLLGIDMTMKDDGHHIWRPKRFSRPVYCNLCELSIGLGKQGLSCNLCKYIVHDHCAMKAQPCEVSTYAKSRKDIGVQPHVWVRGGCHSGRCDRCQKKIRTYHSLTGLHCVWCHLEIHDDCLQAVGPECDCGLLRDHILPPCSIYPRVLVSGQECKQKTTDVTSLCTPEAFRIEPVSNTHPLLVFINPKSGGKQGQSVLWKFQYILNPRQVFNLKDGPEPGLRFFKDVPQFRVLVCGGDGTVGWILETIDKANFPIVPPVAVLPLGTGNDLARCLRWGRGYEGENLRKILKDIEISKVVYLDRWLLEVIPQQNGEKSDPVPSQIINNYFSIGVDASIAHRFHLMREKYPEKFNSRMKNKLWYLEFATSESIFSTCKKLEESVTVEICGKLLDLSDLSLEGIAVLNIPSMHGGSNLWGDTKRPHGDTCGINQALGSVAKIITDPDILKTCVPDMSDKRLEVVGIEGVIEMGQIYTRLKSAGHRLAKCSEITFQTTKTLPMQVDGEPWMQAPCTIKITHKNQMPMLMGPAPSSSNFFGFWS
Chain of DGKι (O75912 1-1065 isoform O75912-1): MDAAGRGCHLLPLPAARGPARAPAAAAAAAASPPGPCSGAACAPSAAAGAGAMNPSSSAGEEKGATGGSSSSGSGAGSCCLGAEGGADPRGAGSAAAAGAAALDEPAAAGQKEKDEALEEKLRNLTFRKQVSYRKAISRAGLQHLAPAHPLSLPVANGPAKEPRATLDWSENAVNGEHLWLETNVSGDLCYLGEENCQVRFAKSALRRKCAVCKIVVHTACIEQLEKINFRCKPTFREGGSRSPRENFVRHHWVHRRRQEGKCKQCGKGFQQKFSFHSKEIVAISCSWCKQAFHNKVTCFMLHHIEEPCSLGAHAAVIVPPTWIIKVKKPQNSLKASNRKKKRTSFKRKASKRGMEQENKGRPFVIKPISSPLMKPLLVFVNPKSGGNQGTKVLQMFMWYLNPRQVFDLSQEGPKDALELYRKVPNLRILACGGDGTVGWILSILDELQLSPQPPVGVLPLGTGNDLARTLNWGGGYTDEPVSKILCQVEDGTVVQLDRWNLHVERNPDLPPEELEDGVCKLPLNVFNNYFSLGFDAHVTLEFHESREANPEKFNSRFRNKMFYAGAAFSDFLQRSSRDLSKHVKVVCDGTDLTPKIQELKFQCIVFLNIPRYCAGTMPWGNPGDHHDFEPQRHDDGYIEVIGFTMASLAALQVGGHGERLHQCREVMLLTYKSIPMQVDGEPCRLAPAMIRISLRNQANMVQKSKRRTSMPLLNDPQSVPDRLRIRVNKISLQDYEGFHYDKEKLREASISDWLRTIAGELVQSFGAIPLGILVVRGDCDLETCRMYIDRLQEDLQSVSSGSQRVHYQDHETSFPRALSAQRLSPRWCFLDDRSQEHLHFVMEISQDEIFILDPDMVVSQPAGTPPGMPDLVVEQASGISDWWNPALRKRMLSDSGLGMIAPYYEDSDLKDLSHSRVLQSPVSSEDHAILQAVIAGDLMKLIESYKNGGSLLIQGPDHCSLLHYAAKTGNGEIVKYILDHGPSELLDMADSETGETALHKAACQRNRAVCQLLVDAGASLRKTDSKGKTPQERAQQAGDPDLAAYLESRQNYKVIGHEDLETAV
T2 sequence (P41595 whole entry, species assumed): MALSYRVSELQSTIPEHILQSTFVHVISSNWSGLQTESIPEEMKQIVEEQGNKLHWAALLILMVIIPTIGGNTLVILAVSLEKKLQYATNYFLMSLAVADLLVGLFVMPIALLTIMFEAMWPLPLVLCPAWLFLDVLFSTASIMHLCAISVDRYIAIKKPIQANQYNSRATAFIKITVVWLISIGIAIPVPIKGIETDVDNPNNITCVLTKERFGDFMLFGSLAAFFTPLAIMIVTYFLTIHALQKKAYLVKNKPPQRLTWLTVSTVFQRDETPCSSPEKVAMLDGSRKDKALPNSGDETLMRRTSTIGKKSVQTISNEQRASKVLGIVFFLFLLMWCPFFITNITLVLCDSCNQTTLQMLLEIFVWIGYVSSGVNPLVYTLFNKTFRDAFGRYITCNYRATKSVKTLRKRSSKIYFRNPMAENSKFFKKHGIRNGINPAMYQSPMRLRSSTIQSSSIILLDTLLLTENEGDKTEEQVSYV
T5 sequence (P28223 whole entry, species assumed): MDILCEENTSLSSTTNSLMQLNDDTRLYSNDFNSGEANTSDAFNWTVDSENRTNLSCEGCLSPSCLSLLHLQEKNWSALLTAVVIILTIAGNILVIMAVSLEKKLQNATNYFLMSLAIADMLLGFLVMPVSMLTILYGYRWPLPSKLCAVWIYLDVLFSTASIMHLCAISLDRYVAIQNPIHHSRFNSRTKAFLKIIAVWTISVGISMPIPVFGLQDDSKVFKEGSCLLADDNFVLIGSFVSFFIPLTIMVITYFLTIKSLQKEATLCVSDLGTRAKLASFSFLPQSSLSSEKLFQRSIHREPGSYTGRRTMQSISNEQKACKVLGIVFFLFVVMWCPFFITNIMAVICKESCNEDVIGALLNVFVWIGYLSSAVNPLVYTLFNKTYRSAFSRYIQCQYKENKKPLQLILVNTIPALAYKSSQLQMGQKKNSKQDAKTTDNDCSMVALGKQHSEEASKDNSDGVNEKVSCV
T6 sequence (P34969 whole entry, species assumed): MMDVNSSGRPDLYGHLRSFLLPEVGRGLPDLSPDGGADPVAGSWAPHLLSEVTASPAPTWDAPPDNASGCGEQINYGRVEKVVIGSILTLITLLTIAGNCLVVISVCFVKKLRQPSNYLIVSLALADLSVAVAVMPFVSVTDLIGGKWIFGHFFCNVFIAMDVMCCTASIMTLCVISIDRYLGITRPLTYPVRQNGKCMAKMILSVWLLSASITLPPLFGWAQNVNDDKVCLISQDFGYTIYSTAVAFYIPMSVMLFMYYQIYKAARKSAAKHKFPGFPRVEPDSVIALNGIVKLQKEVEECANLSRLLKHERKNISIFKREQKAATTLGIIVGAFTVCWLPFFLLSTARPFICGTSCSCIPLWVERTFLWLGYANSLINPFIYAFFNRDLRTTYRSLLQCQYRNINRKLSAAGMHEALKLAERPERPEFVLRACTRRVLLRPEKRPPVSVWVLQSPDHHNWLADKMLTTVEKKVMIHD
Chain of 5-HT5A (P47898 whole entry, species assumed): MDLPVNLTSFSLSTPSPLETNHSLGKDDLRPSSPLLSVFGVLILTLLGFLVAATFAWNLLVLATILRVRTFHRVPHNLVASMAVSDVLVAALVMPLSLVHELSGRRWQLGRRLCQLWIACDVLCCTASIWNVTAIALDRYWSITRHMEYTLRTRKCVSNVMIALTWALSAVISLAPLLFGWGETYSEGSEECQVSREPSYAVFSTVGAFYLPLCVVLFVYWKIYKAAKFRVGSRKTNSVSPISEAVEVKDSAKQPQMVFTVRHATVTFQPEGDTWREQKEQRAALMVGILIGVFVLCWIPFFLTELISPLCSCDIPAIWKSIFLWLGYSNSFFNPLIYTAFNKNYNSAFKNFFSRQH
Chain of 5-HT6 (P50406 whole entry, species assumed): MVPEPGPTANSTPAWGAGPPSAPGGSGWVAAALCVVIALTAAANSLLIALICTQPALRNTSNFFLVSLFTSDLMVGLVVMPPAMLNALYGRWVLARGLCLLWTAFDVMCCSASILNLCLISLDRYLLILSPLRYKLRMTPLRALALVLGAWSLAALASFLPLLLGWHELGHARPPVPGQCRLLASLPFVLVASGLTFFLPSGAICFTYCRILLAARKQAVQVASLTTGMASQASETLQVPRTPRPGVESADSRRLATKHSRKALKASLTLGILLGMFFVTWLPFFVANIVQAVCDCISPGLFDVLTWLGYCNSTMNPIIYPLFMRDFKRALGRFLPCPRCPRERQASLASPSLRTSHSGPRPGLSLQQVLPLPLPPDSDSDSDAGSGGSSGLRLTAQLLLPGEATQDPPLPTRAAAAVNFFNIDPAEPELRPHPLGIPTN
Chain of 5-HT1B (P28222 whole entry, species assumed): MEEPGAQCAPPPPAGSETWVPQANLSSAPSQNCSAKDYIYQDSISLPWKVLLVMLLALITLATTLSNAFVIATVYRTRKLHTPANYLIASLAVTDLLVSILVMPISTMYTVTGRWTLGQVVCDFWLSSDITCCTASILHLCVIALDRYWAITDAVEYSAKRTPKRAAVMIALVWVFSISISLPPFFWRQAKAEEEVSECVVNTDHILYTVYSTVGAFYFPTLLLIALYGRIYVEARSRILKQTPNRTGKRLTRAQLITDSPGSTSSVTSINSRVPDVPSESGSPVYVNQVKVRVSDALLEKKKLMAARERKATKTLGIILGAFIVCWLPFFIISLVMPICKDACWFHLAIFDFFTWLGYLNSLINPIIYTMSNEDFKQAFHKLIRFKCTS

For `O=c1c2ccccc2[nH]c(=S)n1CCN1CCC(=C(c2ccc(F)cc2)c2ccc(F)cc2)CC1` [R59949, 3-[2-(4-[bis-(4-fluorophenyl)methylene]-1-piperidinyl)ethyl]-2,3-dihydro-2-thioxo-4(1H)quinazolinone], the inhibition at 10 µM [1] was 136%, the Ki [2] was 80 nM and the inhibition at 10 µM ([2]; read-out: Percent Inhibition of Binding 5-HT2B) was 96.9%. It also gave an inhibition at 10 µM [3] of 0.7%, an inhibition at 10 µM [4] of 28.1% and a Ki [5] of 2000 nM. The inhibition at 10 µM ([5]; read-out: Percent Inhibition of Binding 5-HT1A) was 61.1%, the inhibition at 10 µM [6] was 99.4% and the Ki [7] was 64.5 nM. It also gave an inhibition at 10 µM ([7]; read-out: Percent Inhibition of Binding 5-HT1D) of 76.7%, a Ki [8] of 9.2 nM and an inhibition at 10 µM ([8]; read-out: Percent Inhibition of Binding 5-HT2A) of 94.2%. For the same molecule, the Ki [9] was 46 nM, the inhibition at 10 µM ([9]; read-out: Percent Inhibition of Binding 5-HT2C) was 72.2% and the inhibition at 10 µM [10] was 101%. It also gave a Ki [11] of 681 nM, an inhibition at 10 µM ([11]; read-out: Percent Inhibition of Binding 5-HT7) of 82.8% and an inhibition at 10 µM [12] of 32.9%. For the same molecule, the Ki [13] was 3070 nM, the inhibition at 10 µM ([13]; read-out: Percent Inhibition of Binding 5-HT6) was 71.8% and the Ki [14] was 3250 nM. The inhibition at 10 µM ([14]; read-out: Percent Inhibition of Binding 5-HT5A) was 71.6%, the “Agonist activity at 5-HTRs” value [15] was “very low to no activity” and the inhibition at 10 µM [16] was 20.3%.

With `CN1CCCC1CCn1cc(C2=C(c3c[nH]c4ccccc34)C(=O)NC2=O)c2ccccc21` (centres unmarked) [bis, bisindolylmaleimide II] the “Change in basal PKC activity” value ([17]; 500 nM bis alone for 1 h) was “did not see any changes in basal PKC activity”.

In the case of `Cc1nc2sccn2c(=O)c1CCN1CCC(=C(c2ccc(F)cc2)c2ccc(F)cc2)CC1` [ritanserin], the “Activity of DGKι, percent of control” value ([18]; 20 μM inhibitor, dioleoyl DAG liposomes, cell homogenate) is reported as “not detectably inhibited”, the IC50 ([18]; IC50 for DGKι, cell homogenate, 1 mM ATP, 10 mol% DAG) is reported as 55000 to 65000 nM and ~60000 nM and the “IC50 for DGKι relative to IC50 for DGKα” value ([18]; fold higher than IC50 for DGKα) is reported as 2–3 fold. For the same molecule, the IC50 [19] was roughly 15000 nM, the “Activity of DGKα, percent of control” value ([19]; 20 μM inhibitor, liposomes with dioleoyl DAG, cell homogenate) was “decreased by about half” and the “Potency against DGKα with other DAG species” value ([19]; 20 μM, liposomes containing dioctanoyl or stearoyl arachidonoyl DAG) was “similarly potent”. For the same molecule, the “Activity of DGKβ, percent of control” value [20] was “not detectably inhibited”, the “Vmax (ATP)” value ([21]; 0.5 mol% drug in liposomes) was 20 ± 1 nmol/min/mg and the “Vmax (DAG)” value ([21]; 0.5 mol% drug in liposomes) was 17 ± 2 nmol/min/mg. The “Decrease of Vmax of purified DGKα” value ([21]; in the context of ATP) was “greater than 50%”, the “Decrease of Vmax of purified DGKα” value ([21]; in the context of DAG) was “greater than 50%” and the “Vmax (ATP)” value ([21]; 2.0 mol% drug in liposomes) was 12 ± 0.01 ^† nmol/min/mg. For the same molecule, the “Vmax (DAG)” value ([21]; 2.0 mol% drug in liposomes) was 11 ± 2 nmol/min/mg, the “Activity of DGKδ, percent of control” value [22] was “not detectably inhibited” and the Adverse side effects [23] was “few adverse side effects”. For the same molecule, the Oral bioavailability [23] was “orally bioavailable”, the half-life ([23]; in humans) was “approximately 40 hours” and the “Activity of DGKθ, percent of control” value [24] was “not detectably inhibited”. The “Activation of PKC” value [25] was “not in U251 cells”, the “Activation of PKC” value [26] was “activate PKC” and the “Increase in phosphorylation of PKC downstream targets” value ([17]; 40 μM, 30 min) was “about 2.5 fold”.

For `O=C(c1ccc(F)cc1)C1CCN(CCn2c(=O)[nH]c3ccccc3c2=O)CC1` [ketanserin], the IC50 [21] was 264000 nM, the “Activation of PKC” value [25] was “does not activate PKC” and the “Activation of PKC” value [26] was “does not activate PKC”. The “Effect on TCB-2-induced PKC activation” value ([17]; 40 μM ketanserin co-treatment with 10 μM TCB-2 for 6 h) was “inhibited the ability of TCB-2 to activate PKC” and the “Activation of PKC” value ([17]; 40 μM ketanserin, 30 min) was “no activation of PKC was observed”.

In the case of `CCCCCCCCCCCCCC(=O)O[C@@H]1[C@@H](C)[C@@]2(O)[C@@H](C=C(CO)C[C@]3(O)C(=O)C(C)=C[C@@H]23)[C@@H]2C(C)(C)[C@]12OC(C)=O` [PMA, Phorbol 12-myristate 13-acetate], the “Increase in phosphorylation of PKC downstream targets” value ([17]; 100 nM PMA, 30 min) is reported as “greater than 3 fold”.

For `COc1cc(Br)c(OC)c2c1[C@H](CN)C2` [TCB-2], the PKC activity ([17]; 10 μM TCB-2 for 6 h) was “significant elevation of PKC activity”.
